The source of these data is PMC11027041 (RSC Advances, 2024).

Assay [1] deals with melanoma cell line SK-MEL-2. Nature of the assay: Cell viability assay. The format is cell-based. The conditions noted are these: Homo sapiens, SK-MEL-2, 72 h, read-out: Antiproliferative IC50 SK-MEL-2.
The test system of assay [2] is colon cancer cell line HCT-116. Nature of the assay: Cell viability assay. The format is cell-based. The settings on record: Homo sapiens, HCT-116, 72 h, read-out: Antiproliferative IC50 HCT116.
For the next assay, the target named is HDAC1 (Homo sapiens, UniProt Q13547). Nature of the assay: In vitro HDAC enzyme assay. It is filed as biochemical. The settings on record: for inhibition at 0.5 µM: read-out: Inhibition% (inhibition rate, IR) against HDAC1, at a concentration of 500 nM.
Assay [3] has as its system normal bone marrow cells HS-5. Put plainly: Cell viability assay. It is filed as cell-based. The conditions noted are these: 72 h, read-out: Antiproliferative IC50 HS-5. A digest of the protocol: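 Cells grown in IMDM with 20% FBS, 100 U per mL penicillin and 100 μg per mL streptomycin, then plated in 96-well format. Test compound exposure was 72 h. Alamar blue solution (1 mM, as added) was then applied for a further 5–6 h, and […] was read at 530/590 nm. Data were normalized to vehicle, as means of three independent measurements (standard errors <20%), and IC50 was calculated.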

HDAC1, sequence (Q13547 whole entry): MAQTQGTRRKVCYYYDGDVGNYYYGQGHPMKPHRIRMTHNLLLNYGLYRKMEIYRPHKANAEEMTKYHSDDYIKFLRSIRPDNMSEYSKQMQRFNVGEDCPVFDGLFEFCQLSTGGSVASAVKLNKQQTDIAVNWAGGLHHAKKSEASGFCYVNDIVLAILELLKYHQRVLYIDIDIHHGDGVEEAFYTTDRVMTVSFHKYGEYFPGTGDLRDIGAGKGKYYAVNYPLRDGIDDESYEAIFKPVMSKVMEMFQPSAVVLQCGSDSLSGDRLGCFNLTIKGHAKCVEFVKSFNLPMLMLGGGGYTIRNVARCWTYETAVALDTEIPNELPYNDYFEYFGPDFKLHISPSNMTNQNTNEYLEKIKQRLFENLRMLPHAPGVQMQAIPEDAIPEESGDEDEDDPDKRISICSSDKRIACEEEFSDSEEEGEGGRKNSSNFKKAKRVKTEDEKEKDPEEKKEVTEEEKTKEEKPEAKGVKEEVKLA

In general, IC50 refers to the concentration that inhibits the measured activity by half. As to `O=C(CCCCCCNC(=O)c1cnc(N(c2ccccc2)c2ccccc2)nc1)NO` [ACY-1215, reference compound], the IC50 in assay [1] is 4.5 ± 0.14 µM; in assay [2] it was 3.87 ± 0.11 µM. Consider `COc1ccc(CN2Cc3[nH]c4ccccc4c3C[C@H]2C(=O)NCCCCCCC(=O)NO)cc1` [Compound 9a, (S)-N-(7-(Hydroxyamino)-7-oxoheptyl)-2-(4-methoxybenzyl)-2,3,4,9-tetrahydro-1H-pyrido[3,4-b]indole-3-carboxamide], for which the inhibition at 0.5 µM at HDAC1 (duplicate) amounted to 31.8%.

Consider `COc1ccc([C@H]2N[C@H](C(=O)NCCCCCC(=O)NO)Cc3c2[nH]c2ccccc32)cc1` [Compound 9b, (1R,3S)-N-(6-(Hydroxyamino)-6-oxohexyl)-1-(4-methoxyphenyl)-2,3,4,9-tetrahydro-1H-pyrido[3,4-b]indole-3-carboxamide], for which the inhibition at 0.5 µM at HDAC1 (duplicate) is 23.2%.

For `COc1ccc([C@H]2N[C@H](C(=O)NCCCCCCC(=O)NO)Cc3c2[nH]c2ccccc32)cc1` [Compound 9c, (1R,3S)-N-(7-(Hydroxyamino)-7-oxoheptyl)-1-(4-methoxyphenyl)-2,3,4,9-tetrahydro-1H-pyrido[3,4-b]indole-3-carboxamide], at HDAC1 (duplicate), the inhibition at 0.5 µM was 41.3%. Turning to `O=C(CCCCCNC(=O)[C@@H]1Cc2c([nH]c3ccccc23)[C@@H](c2ccccc2)N1)NO` [Compound 9d, (1R,3S)-N-(6-(Hydroxyamino)-6-oxohexyl)-1-phenyl-2,3,4,9-tetrahydro-1H-pyrido[3,4-b]indole-3-carboxamide], at HDAC1 (duplicate), the inhibition at 0.5 µM was 39.6%.

As to `COc1ccc(CN2[C@H](C)c3[nH]c4ccccc4c3C[C@H]2C(=O)NCCCCCC(=O)NO)cc1` [Compound 9e, (1R,3S)-N-(6-(Hydroxyamino)-6-oxohexyl)-2-(4-methoxybenzyl)-1-methyl-2,3,4,9-tetrahydro-1H-pyrido[3,4-b]indole-3-carboxamide], the inhibition at 0.5 µM at HDAC1 (duplicate) is 58.1%.

With `COc1ccc(CN2[C@H](C)c3[nH]c4ccccc4c3C[C@H]2C(=O)NCCCCCCC(=O)NO)cc1` [Compound 9f, (1R,3S)-N-(7-(Hydroxyamino)-7-oxoheptyl)-2-(4-methoxybenzyl)-1-methyl-2,3,4,9-tetrahydro-1H-pyrido[3,4-b]indole-3-carboxamide], on HDAC1 (duplicate), the inhibition at 0.5 µM worked out at 40.8%. Same read-out and setting: in the case of `O=C(CCCCCCNC(=O)[C@@H]1Cc2c([nH]c3ccccc23)[C@@H](c2ccc(Cl)cc2)N1)NO` [Compound 9g, (1R,3S)-1-(4-Chlorophenyl)-N-(7-(hydroxyamino)-7-oxoheptyl)-2,3,4,9-tetrahydro-1H-pyrido[3,4-b]indole-3-carboxamide] it was 65.4%; in that of `COc1ccc([C@H]2N[C@H](C(=O)NCCCCCCC(=O)NO)Cc3c2[nH]c2ccccc32)cc1OC` [Compound 9h, (1R,3S)-1-(3,4-Dimethoxyphenyl)-N-(7-(hydroxyamino)-7-oxoheptyl)-2,3,4,9-tetrahydro-1H-pyrido[3,4-b]indole-3-carboxamide], 46.5%; in that of `O=C(CCCCCCNC(=O)[C@@H]1Cc2c([nH]c3ccccc23)[C@@H](C2CC2)N1)NO` [Compound 9i, (1R,3S)-1-Cyclopropyl-N-(7-(hydroxyamino)-7-oxoheptyl)-2,3,4,9-tetrahydro-1H-pyrido[3,4-b]indole-3-carboxamide], 77.3%. On the same count and under the same terms, in the case of `COc1ccc(CN2Cc3[nH]c4ccccc4c3C[C@@H]2C(=O)NCCCCCCC(=O)NO)cc1` [Compound 13a, (R)-N-(7-(Hydroxyamino)-7-oxoheptyl)-2-(4-methoxybenzyl)-2,3,4,9-tetrahydro-1H-pyrido[3,4-b]indole-3-carboxamide] it was 44.3%; in that of `COc1ccc([C@@H]2N[C@@H](C(=O)NCCCCCC(=O)NO)Cc3c2[nH]c2ccccc32)cc1` [Compound 13b, (1S,3R)-N-(6-(Hydroxyamino)-6-oxohexyl)-1-(4-methoxyphenyl)-2,3,4,9-tetrahydro-1H-pyrido[3,4-b]indole-3-carboxamide], 49.2%. Take `COc1ccc([C@@H]2N[C@@H](C(=O)NCCCCCCC(=O)NO)Cc3c2[nH]c2ccccc32)cc1` [Compound 13c, (1S,3R)-N-(7-(Hydroxyamino)-7-oxoheptyl)-1-(4-methoxyphenyl)-2,3,4,9-tetrahydro-1H-pyrido[3,4-b]indole-3-carboxamide]: on HDAC1, the IC50 was 0.047 ± 0.00125 µM. For the same compound, the “Inhibition% (inhibition rate, IR) against HDAC1” value on HDAC1 (at a concentration of 500 nM, duplicate, 0.5 µM) is 81.6%. The inhibition at 0.5 µM on HDAC1 (duplicate) was found to be 66%. For the compound `COc1ccc(CN2[C@@H](C(=O)NCCCCCC(=O)NO)Cc3c([nH]c4ccccc34)[C@@H]2C)cc1` [Compound 13e, (1S,3R)-N-(6-(Hydroxyamino)-6-oxohexyl)-2-(4-methoxybenzyl)-1-methyl-2,3,4,9-tetrahydro-1H-pyrido[3,4-b]indole-3-carboxamide], the IC50 in assay [3] was > 50 µM; in assay [1] it was 9.65 ± 0.46 µM; in assay [2] it was 8.34 ± 0.24 µM; on HDAC1, 0.0536 ± 0.0025 µM. At HDAC1 (duplicate), the inhibition at 0.5 µM stood at 84.8%. For `COc1ccc(CN2[C@@H](C(=O)NCCCCCCC(=O)NO)Cc3c([nH]c4ccccc34)[C@@H]2C)cc1` [Compound 13f, (1S,3R)-N-(7-(Hydroxyamino)-7-oxoheptyl)-2-(4-methoxybenzyl)-1-methyl-2,3,4,9-tetrahydro-1H-pyrido[3,4-b]indole-3-carboxamide], in that order: > 50 µM, 5.7 ± 0.12 µM, 4.22 ± 0.12 µM, 0.0224 ± 0.00084 µM and 91.4%.

Take `O=C(CCCCCCNC(=O)[C@H]1Cc2c([nH]c3ccccc23)[C@H](C2CC2)N1Cc1ccccc1)NO` [Compound 13g, (1S,3R)-2-Benzyl-1-cyclopropyl-N-(7-(hydroxyamino)-7-oxoheptyl)-2,3,4,9-tetrahydro-1H-pyrido[3,4-b]indole-3-carboxamide]: the IC50 was > 50 µM in assay [3], 3.16 ± 0.08 µM in assay [1], 3.2 ± 0.09 µM in assay [2] and 0.0104 ± 0.00065 µM on HDAC1. Moreover, on HDAC1 (duplicate), the inhibition at 0.5 µM came to 98.2%.

For the compound `O=C(CCCCCNC(=O)[C@H]1Cc2c([nH]c3ccccc23)[C@H](c2ccc(Cl)cc2)N1)NO` [Compound 13h, (1S,3R)-1-(4-Chlorophenyl)-N-(6-(hydroxyamino)-6-oxohexyl)-2,3,4,9-tetrahydro-1H-pyrido[3,4-b]indole-3-carboxamide], the inhibition at 0.5 µM on HDAC1 (duplicate) was determined as 51.3%.

`O=C(CCCCCCNC(=O)[C@H]1Cc2c([nH]c3ccccc23)[C@H](c2ccc(Cl)cc2)N1)NO` [Compound 13i, (1S,3R)-1-(4-Chlorophenyl)-N-(7-(hydroxyamino)-7-oxoheptyl)-2,3,4,9-tetrahydro-1H-pyrido[3,4-b]indole-3-carboxamide]: the values for the IC50 in assay [3], in assay [1] and in assay [2] were > 50 µM, 7.84 ± 0.26 µM and 7.55 ± 0.18 µM, respectively. On HDAC1 (duplicate), the inhibition at 0.5 µM came to 66%.

Consider `COc1ccc([C@@H]2N[C@@H](C(=O)NCCCCCCC(=O)NO)Cc3c2[nH]c2ccccc32)cc1OC` [Compound 13j, (1S,3R)-1-(3,4-Dimethoxyphenyl)-N-(7-(hydroxyamino)-7-oxoheptyl)-2,3,4,9-tetrahydro-1H-pyrido[3,4-b]indole-3-carboxamide], for which the inhibition at 0.5 µM at HDAC1 (duplicate) was found to be 72.5%.
